Test [1] can be described thus: Dose required (i.v.) to reduce the lowering of arterial blood pressure caused by PAF in rats. Particulars: Rattus norvegicus.
The species named for test [2] is Mus musculus. In words: Percent protection of PAF-induced mortality in mice after 17h. It counts as functional. Also noted: concentration or dose not given beside the values. The procedure, abridged:
(§1)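 Duration study in male Swiss mice (22–26 g). Single 1 mg/kg iv dose of test compound at time 0. C18-PAF 100 µg/kg plus propranolol 1 mg/kg given iv via tail vein at the stated time after dosing, 10–40 mice per time point.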

For test [3], the species on record is Mus musculus. Kind of test: Percent protection of PAF-induced mortality in mice after 3h. It is filed as functional. Also noted: concentration or dose not given beside the values. The procedure, abridged:
as §1

The species named for test [4] is Mus musculus. In words: Percent protection of PAF-induced mortality in mice after 5 hr. It is filed as functional. Also noted: concentration or dose not given beside the values. The method in brief: as §1
In test [5] the test system is Mus musculus. In words: Compound was evaluated for the inhibition of PAF-induced mortality in mice, after intravenous administration of the drug. Particulars: read-out: ID50 (the source's name). It is filed as functional.
Test [6] is filed under the species Mus musculus. In words: Percent protection of PAF-induced mortality in mice after 2 hr. It counts as functional. Also noted: concentration or dose not given beside the values. The procedure, abridged:
as §1

For test [7], the species on record is Mus musculus. Kind of test: Percent protection of PAF-induced mortality in mice after 7 hr. It counts as functional. Also noted: concentration or dose not given beside the values. The procedure, abridged:
as §1

The species entered for test [8] is Mus musculus. In words: Percent protection of PAF-induced mortality in mice after 24 hr. It is filed as functional. Also noted: concentration or dose not given beside the values. The method in brief:
as §1

The species named for test [9] is Mus musculus. In words: Percent protection of PAF-induced mortality in mice after 0.5 hr. It is filed as functional. Also noted: concentration or dose not given beside the values. The method in brief:
as §1

The species named for test [10] is Mus musculus. Kind of test: Percent protection of PAF-induced mortality in mice after 5h; NP means no protection. It is filed as functional, organism-based. The method in brief: (§2)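 Male Swiss mice (22–26 g) given compound as a single 1 mg/kg iv dose at time 0. At the stated time, C18-PAF 100 µg/kg plus propranolol 1 mg/kg injected into a lateral tail vein. […] 10–40 mice per time point.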

Test [11] is filed under the species Mus musculus. Kind of test: Percent protection of PAF-induced mortality in mice after 7h; NP means no protection. It counts as functional, organism-based. The procedure, abridged:
as §2

This passage reports ID50, Protection and ED50 results from ChEMBL document CHEMBL1126180, “4-substituted 2-alkoxytetrahydrofurans as potent and long-lasting PAF antagonists” (J Med Chem, 1992).

“And” between values parts separate entries of the source, which are not always exact repeats. Equal entries are not always repeated. The source made the active and inactive calls. The calls are words filed in the database; no cut-off is given here.

In [1], `CC[n+]1ccccc1CN(C(C)=O)C(=O)OCC1COC(OCCCCCCOCc2ccc(-c3ccccc3)cc2)C1` (configuration not stated) displayed an ID50 of 0.012 mg/kg.

`C=CCCCCCCOCCCCCCOC1CC(COC(=O)N(Cc2cccc[n+]2CC)C(C)=O)CO1.[I-]` (configuration not stated): the Protection in test [2] was determined as 20%; in test [3], 88%; in [4], 63%; in test [6], 100%; in test [7], 40%. The compound further registered an ID50 in test [1] of 0.063 mg/kg. Further, the ED50 in test [5] came to 0.024 mg/kg.

In turn, `CC[n+]1ccccc1CN(C(C)=O)C(=O)OCC1COC(OCCC(C)C)C1` (configuration not stated) displayed an ID50 in test [1] of 0.21 mg/kg.

As for `CC[n+]1ccccc1CN(C(C)=O)C(=O)OCC1COC(OCCCc2ccccc2)C1` (configuration not stated), in test [1], the ID50 amounted to 0.12 mg/kg.

Turning to `CC[n+]1ccccc1CN(C(C)=O)C(=O)OCC1COC(OCCC(c2ccccc2)c2ccccc2)C1` (configuration not stated), the ID50 in test [1] came to 0.11 mg/kg.

For `CCCCCCCCCCCCCCCCCCCCOC1CC(COC(=O)N(Cc2cccc[n+]2CC)C(C)=O)CO1` (configuration not stated), in test [1], the ID50 turned out to be 0.048 mg/kg.

On to `CCCCCCCCCCCCCCCCCCOC1C[C@H](COC(=O)N(Cc2cccc[n+]2CC)C(C)=O)CO1.[I-]` (some centres not stated), for which the Protection was determined as 60% in [8], 93% in test [2], 100% in [4] and 100% in [7]. In [1], this compound gave an ID50 of 0.031 mg/kg. Besides, in test [5], the ED50 stood at 0.012 mg/kg.

With `CCCCCCCCCCCCCCCCCC1CC(COC(=O)N(Cc2cccc[n+]2CC)C(C)=O)CO1.[I-]` (configuration not stated), the Protection is 100% in test [9], 16% in [3] and 16% in test [6]. In addition, the ID50 in [1] turned out to be 0.05 mg/kg. For the same compound, the Protection result in test [10] was “inactive”. For the same compound, the ED50 in [5] worked out at 0.36 mg/kg.

Take `CCCCCCCCCCCCCCCCCCO[C@@H]1C[C@H](COC(=O)N(Cc2cccc[n+]2CC)C(C)=O)CO1.[I-]`: the values for the Protection in test [8], in test [2] and in [7] were 38%, 67% and 100%, respectively. This compound showed an ID50 in [1] of 0.066 mg/kg. In addition, in test [5], the ED50 is 0.03 mg/kg.

In [1], `CCOC1CC(COC(=O)N(Cc2cccc[n+]2CC)C(C)=O)CO1` (configuration not stated) displayed an ID50 of 2.3 mg/kg.

As to `CC[n+]1ccccc1CN(C(C)=O)C(=O)OCC1COC(OCCCCCCOCCCCCc2ccccc2)C1.[I-]` (configuration not stated), the Protection in [8] worked out at 38%; in test [2], 38%; in test [9] it was 100%; in [3], 100%; in test [4], 89%; in test [6], 100%. The Protection in test [7] is reported as 80%. In [1], this compound showed an ID50 of 0.021 mg/kg. Further, the ED50 in [5] is 0.0083 mg/kg.

Take `CCCCCCCCCCCCCCCCCCOCC1CC(COC(=O)N(Cc2cccc[n+]2CC)C(C)=O)CO1.[Cl-]` (configuration not stated): the Protection in test [8] worked out at 33%; in test [2], 44%; in test [3], 100%; in [4] it was 100%; in [7], 100%. In test [1], this compound displayed an ID50 of 0.011 mg/kg. For the same compound, the ED50 in [5] amounted to 0.026 mg/kg.

Consider `CCCCCCCCCCCCCCCCCCNC(=O)OCC(COC(=O)N(Cc1cccc[n+]1CC)C(C)=O)OC.[Cl-]` (configuration not stated) [CV-6209], for which the Protection is given as 48% in [8]; 95% in test [2]; 100% in test [9]; 100% in test [3]; 100% in test [4]; 100% in test [6]. This compound yielded a Protection in test [7] of 100%. This compound also yielded an ID50 in test [1] of 0.0078 mg/kg. Further, in test [5], the ED50 was determined as 0.022 mg/kg.

`CCCCCCCCCCOCCCCCCOC1CC(COC(=O)N(Cc2cccc[n+]2CC)C(C)=O)CO1.[I-]` (configuration not stated): the Protection amounted to 51% in [8]; 40% in test [2]; 100% in test [9]; 100% in test [3]; 100% in [4]; 100% in test [6]. In [7], this compound registered a Protection of 88%. The ID50 in [1] came to 0.004 mg/kg. The ED50 in [5] was determined as 0.0064 mg/kg.

In the case of `CCCCCCCCCCCCCCCCCCOC1CC(COC(=O)N(Cc2cccc[n+]2CC)C(C)=O)CO1.[Cl-]` (configuration not stated), the Protection in test [8] stood at 48%; in test [2], 81%; in test [9], 100%; in test [3] it was 100%; in [4], 100%; in [6], 100%. This compound gave a Protection in test [7] of 95%. In test [1], the ID50 was 0.026 mg/kg and 0.025 mg/kg. Also, in test [5], the ED50 stood at 0.023 mg/kg.

As to `CC[n+]1ccccc1CN(C(C)=O)C(=O)OCC1COC(OCCCCCCCCCCCCCCCCOC)C1.[I-]` (configuration not stated), the Protection in test [9] came to 100%; in test [3], 66%; in test [4], 59%; in [6] it was 100%. For the same compound, the ID50 in test [1] amounted to 0.04 mg/kg. For the same compound, the Protection entry in [11] was “inactive”. The ED50 in [5] is 0.0076 mg/kg.

Regarding `CCCCCCCCCCCCCCCCOCC1CC(COC(=O)N(Cc2cccc[n+]2CC)C(C)=O)CO1.[Cl-]` (configuration not stated), the Protection in test [8] worked out at 17%; in [2] it was 44%; in test [3], 75%; in test [4] it was 54%; in test [6] it was 100%; in test [7], 65%. The ID50 in test [1] turned out to be 0.027 mg/kg. The ED50 in test [5] turned out to be 0.031 mg/kg.

As to `CC[n+]1ccccc1CN(C(C)=O)C(=O)OCC1COC(OCCCCCCOCCCc2ccccc2)C1.[I-]` (configuration not stated), the Protection in test [3] came out at 50%; in [6], 100%. The same compound gave an ID50 in test [1] of 0.06 mg/kg. The Protection entry in [10] is “inactive”. In addition, the ED50 in test [5] was determined as 0.073 mg/kg.

Regarding `CCCCCCCCCCCCCCCCOC1CC(COC(=O)N(Cc2cccc[n+]2CC)C(C)=O)CO1.[I-]` (configuration not stated), the Protection is recorded as 44% in test [8]; 65% in test [2]; 100% in test [9]; 88% in test [3]; 61% in [4]; 100% in test [6]. The Protection in [7] turned out to be 64%. Besides, the ID50 in test [1] stood at 0.01 mg/kg. Besides, in test [5], the ED50 was found to be 0.024 mg/kg.
